“Also recorded” adds a separate entry of the source.
System: S. mansoni schistosomula (post-infective larvae)
Test: not given
Settings: cited from earlier work

Compound | Killing of S. mansoni schistosomula in vitro
O=C(Nc1ccc(C(F)(F)F)c(C(F)(F)F)c1)c1cc(Cl)ccc1O [compound 1] | kill S. mansoni adults[6] and schistosomula

System: adult S. mansoni
Test: Adult S. mansoni severity score assay
Format: cell-based, Schistosoma mansoni
Settings: not given
Procedure, shortened: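 Adult worms were exposed to the test compound at 5 μM. Responses were scored visually at 1, 5, 24 and 48 h using a constrained nomenclature of descriptors for the worm's responses to chemical insult. Each descriptor carries a value, and these values are summed into a severity score ranging from 0 (no activity) to 4 (maximum activity).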

Compound | Time by which adult worm integrity was severely compromised [h]
O=C(Nc1cccc(C(F)(F)F)c1)c1ccc(C(F)(F)F)cc1 [compound 11] | ≤ 1
O=C(Nc1ccc(Cl)c(Cl)c1)c1ccc(C(F)(F)F)cc1 [compound 9] | ≤ 1

Same assay, conditions: 5 μM, SAR discussion

Compound | Antischistosomal activity in words
O=C(Nc1cccc(C(F)(F)F)c1)c1ccccc1 [compound 15] | abolished activity
Cc1ccc(NC(=O)c2ccc(C(F)(F)F)cc2)cc1C [compound 7] | retains substantial potency
O=C(Nc1cccc(C(F)(F)F)c1)c1ccc(F)cc1 [compound 16] | activity was essentially abolished
Cc1ccc(NC(=O)c2ccccc2)cc1C [compound 14] | abolished activity
O=C(Nc1ccc(Cl)c(Cl)c1)c1ccccc1 [compound 25] | some activity was retained
O=C(Nc1ccccc1)c1ccc(C(F)(F)F)cc1 [compound 6] | inactive
COc1ccc(NC(=O)c2ccc(C(F)(F)F)cc2)cc1OC [compound 8] | inactive; also recorded: eliminated activity
O=C(Nc1ccc(F)c(F)c1)c1ccc(F)cc1 [compound 13] | activity was essentially compromised
O=C(Nc1ccc(Cl)nn1)c1cccc(F)c1 [compound 31, N-(6-chloropyridazin-3-yl)-3-fluorobenzamide] | inactive
N#Cc1ccc(C(=O)Nc2cccc(C(F)(F)F)c2)cc1 [compound 18] | abolished activity
O=C(Nc1ccccc1)c1ccc(F)cc1 [compound 23] | inactive

System: S. mansoni adults
Test: not given
Settings: cited from earlier work

Compound | Killing of S. mansoni adults in vitro
O=C(Nc1ccc(C(F)(F)F)c(C(F)(F)F)c1)c1cc(Cl)ccc1O [compound 1] | kill S. mansoni adults
